From ChEMBL document CHEMBL3232926, “Design, synthesis and biological evaluation of novel aminomethyl-piperidones based DPP-IV inhibitors” (Bioorg Med Chem Lett, 2014)
Calls of active or inactive are those of the source. No cut-off for these calls is given here.

Legend:
[1] = molecular target: Cytochrome P450 2C19 (Homo sapiens, UniProt P33261); assay: Inhibition of human CYP2C19 expressed in Escherichia coli using S-mephenytoin as substrate up to 100 uM preincubated for 5 mins followed by NADPH addition measured after 20 mins by HPLC analysis; assay type: ADME
[2] = Tmax in C57BL/6J mouse at 3 mg/kg, po; assay type: ADME, organism-based; set-up: dose 3 mg/kg, route oral; conditions: in vivo
In short: (§1)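 Single 3 mg/kg oral or iv dose to overnight-fasted male C57BL/6J mice (n = 6). Serial EDTA blood sampling at pre-dose and 0.15–48 h post-dose. Plasma separated at 4 °C, stored at -70 °C and analysed by LC–MS/MS on a C18 column. %F derived against iv AUC. Values are mean SD.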

[3] = molecular target: Cytochrome P450 2C9 (Homo sapiens, UniProt P11712); assay: Inhibition of human CYP2C9 expressed in Escherichia coli using diclofenac as substrate up to 100 uM preincubated for 5 mins followed by NADPH addition measured after 20 mins by HPLC analysis; assay type: ADME
[4] = AUC in C57BL/6J mouse at 3 mg/kg, iv; assay type: ADME, organism-based; set-up: dose 3 mg/kg, route intravenous; conditions: plasma; in short: as §1
[5] = AUC (0 to infinity) in C57BL/6J mouse at 3 mg/kg, po; assay type: ADME, organism-based; set-up: time infinity, dose 3 mg/kg, route oral; conditions: plasma; in short: as §1
[6] = Cmax in C57BL/6J mouse at 3 mg/kg, po; assay type: ADME, organism-based; set-up: dose 3 mg/kg, route oral; conditions: in vivo; in short: as §1
[7] = molecular target: Cytochrome P450 3A4 (Homo sapiens, UniProt P08684); assay: Inhibition of human CYP3A4 expressed in Escherichia coli using midazolam as substrate up to 100 uM preincubated for 5 mins followed by NADPH addition measured after 20 mins by HPLC analysis; assay type: ADME
[8] = molecular target: T1, Cytochrome P450 2C8 (Homo sapiens, UniProt P10632); assay: Inhibition of human CYP2C8 expressed in Escherichia coli using paclitaxel as substrate up to 100 uM preincubated for 5 mins followed by NADPH addition measured after 20 mins by HPLC analysis; assay type: ADME
T1 sequence (P10632 whole entry): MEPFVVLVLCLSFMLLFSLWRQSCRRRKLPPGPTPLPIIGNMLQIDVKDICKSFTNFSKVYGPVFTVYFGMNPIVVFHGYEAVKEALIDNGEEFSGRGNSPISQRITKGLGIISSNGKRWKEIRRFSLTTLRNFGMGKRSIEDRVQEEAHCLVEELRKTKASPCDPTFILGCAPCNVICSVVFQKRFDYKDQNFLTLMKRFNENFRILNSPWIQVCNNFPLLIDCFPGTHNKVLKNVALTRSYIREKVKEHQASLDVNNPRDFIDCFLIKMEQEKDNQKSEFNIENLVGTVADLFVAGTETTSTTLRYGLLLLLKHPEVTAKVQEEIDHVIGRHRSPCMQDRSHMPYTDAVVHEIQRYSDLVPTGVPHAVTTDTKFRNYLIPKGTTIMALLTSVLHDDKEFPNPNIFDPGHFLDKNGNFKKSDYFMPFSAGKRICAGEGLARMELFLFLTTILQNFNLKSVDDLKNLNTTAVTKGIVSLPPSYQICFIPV

[9] = molecular target: T2, Cytochrome P450 1A2 (Homo sapiens, UniProt P05177); assay: Inhibition of human CYP1A2 expressed in Escherichia coli using ethoxyresorufin as substrate up to 100 uM preincubated for 5 mins followed by NADPH addition measured after 20 mins by HPLC analysis; assay type: ADME
T2 sequence (P05177 whole entry): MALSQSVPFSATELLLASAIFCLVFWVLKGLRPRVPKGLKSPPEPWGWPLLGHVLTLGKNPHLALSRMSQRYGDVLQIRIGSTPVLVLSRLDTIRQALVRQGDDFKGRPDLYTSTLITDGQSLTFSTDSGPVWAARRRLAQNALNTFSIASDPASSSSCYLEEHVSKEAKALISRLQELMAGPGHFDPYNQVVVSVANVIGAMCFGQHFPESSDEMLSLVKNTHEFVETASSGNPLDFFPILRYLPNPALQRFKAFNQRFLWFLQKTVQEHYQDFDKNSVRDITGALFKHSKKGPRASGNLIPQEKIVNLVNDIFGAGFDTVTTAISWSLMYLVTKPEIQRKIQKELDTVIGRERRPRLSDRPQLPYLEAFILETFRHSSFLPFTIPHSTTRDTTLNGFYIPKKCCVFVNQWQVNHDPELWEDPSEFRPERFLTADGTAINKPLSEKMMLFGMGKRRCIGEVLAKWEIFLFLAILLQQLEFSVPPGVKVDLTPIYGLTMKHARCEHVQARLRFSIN

[10] = test system: Mus musculus; assay: Antidiabetic activity in overnight fasted C57BL/6J mouse assessed as decrease in serum glucose AUC at 3 mg/kg, po administered 0.5 hrs prior to glucose challenge measured up to 240 mins by DPEC-GOD/POD method relative to vehicle-treated control; assay type: functional; set-up: scale not given: the % may be the effect or the level left
In short: (§2)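 Male C57BL/6J mice fasted overnight with water ad libitum. Dosed orally at 3 mg/kg 0.5 h before the oral glucose load. Serum glucose read by the GOD/POD method at 15–240 min on duplicate samples, then 0–240 min AUC taken. Two-way ANOVA with Bonferroni post test against vehicle. Values are mean SEM.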

[11] = molecular target: Cytochrome P450 2D6 (Homo sapiens, UniProt P10635); assay: Inhibition of human CYP2D6 expressed in Escherichia coli using bufuralol as substrate up to 100 uM preincubated for 5 mins followed by NADPH addition measured after 20 mins by HPLC analysis; assay type: ADME
[12] = test system: Mus musculus; assay: Antidiabetic activity in fed db/db hyperglycemic mouse model assessed as decrease in serum glucose AUC at 3 mg/kg, po measured up to 2 hrs by DPEC-GOD/POD method relative to vehicle-treated control; assay type: functional; set-up: scale not given: the % may be the effect or the level left
[13] = Elimination rate constant in C57BL/6J mouse at 3 mg/kg, po; assay type: ADME, organism-based; set-up: dose 3 mg/kg, route oral; conditions: in vivo; in short: as §1
[14] = Half life in C57BL/6J mouse at 3 mg/kg, po; assay type: ADME, organism-based; set-up: dose 3 mg/kg, route oral; conditions: in vivo; in short: as §1
[15] = test system: Mus musculus; assay: Antidiabetic activity in fed db/db hyperglycemic mouse model assessed as decrease in serum glucose AUC at 3 mg/kg, po measured up to 24 hrs by DPEC-GOD/POD method relative to vehicle-treated control; assay type: functional; set-up: scale not given: the % may be the effect or the level left
In short: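 Fed male-unspecified db/db mice dosed orally at 3 mg/kg, with blood taken at time points up to 24 h. Serum glucose measured promptly by the GOD/POD method on duplicate samples. Glucose AUC compared with vehicle control by two-way ANOVA with Bonferroni post test. Values are mean SEM.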

[16] = Oral bioavailability in C57BL/6J mouse at 3 mg/kg; assay type: ADME, organism-based; conditions: in vivo; in short: as §1
[17] = test system: Mus musculus; assay: Antidiabetic activity in overnight fasted C57BL/6J mouse assessed as decrease in serum glucose level at 3 mg/kg, po administered 0.5 hrs prior to glucose challenge measured at 30 to 60 mins by DPEC-GOD/POD method; assay type: functional, organism-based; set-up: dose 3 mg/kg; in short: as §2

Sequence of Cytochrome P450 2C19 (P33261 whole entry): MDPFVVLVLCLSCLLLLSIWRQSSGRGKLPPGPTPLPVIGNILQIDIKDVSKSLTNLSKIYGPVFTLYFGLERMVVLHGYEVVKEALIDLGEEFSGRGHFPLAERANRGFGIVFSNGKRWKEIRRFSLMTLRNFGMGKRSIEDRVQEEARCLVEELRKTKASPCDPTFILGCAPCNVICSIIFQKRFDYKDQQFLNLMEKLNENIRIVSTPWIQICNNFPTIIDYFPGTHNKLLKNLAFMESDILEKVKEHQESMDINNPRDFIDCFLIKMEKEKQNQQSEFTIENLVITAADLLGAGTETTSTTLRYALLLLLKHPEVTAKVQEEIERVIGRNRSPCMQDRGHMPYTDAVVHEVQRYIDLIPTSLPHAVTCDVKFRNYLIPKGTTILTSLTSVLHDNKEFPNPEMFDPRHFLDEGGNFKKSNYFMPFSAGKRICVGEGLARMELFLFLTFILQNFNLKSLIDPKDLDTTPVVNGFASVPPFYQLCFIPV
Sequence of Cytochrome P450 2D6 (P10635 whole entry): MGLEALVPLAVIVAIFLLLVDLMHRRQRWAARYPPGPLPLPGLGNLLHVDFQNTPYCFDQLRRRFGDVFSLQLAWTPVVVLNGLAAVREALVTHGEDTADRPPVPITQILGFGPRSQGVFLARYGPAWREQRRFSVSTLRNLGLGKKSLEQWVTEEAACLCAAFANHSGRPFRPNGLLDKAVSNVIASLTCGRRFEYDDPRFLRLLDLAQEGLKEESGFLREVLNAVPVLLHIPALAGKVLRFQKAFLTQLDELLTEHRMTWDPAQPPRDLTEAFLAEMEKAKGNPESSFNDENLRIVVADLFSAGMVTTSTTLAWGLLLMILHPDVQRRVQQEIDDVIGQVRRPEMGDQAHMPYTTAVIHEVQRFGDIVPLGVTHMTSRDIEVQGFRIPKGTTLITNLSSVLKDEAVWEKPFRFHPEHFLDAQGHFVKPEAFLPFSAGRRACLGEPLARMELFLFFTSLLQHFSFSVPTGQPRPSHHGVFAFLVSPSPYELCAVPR
Sequence of Cytochrome P450 3A4 (P08684 whole entry): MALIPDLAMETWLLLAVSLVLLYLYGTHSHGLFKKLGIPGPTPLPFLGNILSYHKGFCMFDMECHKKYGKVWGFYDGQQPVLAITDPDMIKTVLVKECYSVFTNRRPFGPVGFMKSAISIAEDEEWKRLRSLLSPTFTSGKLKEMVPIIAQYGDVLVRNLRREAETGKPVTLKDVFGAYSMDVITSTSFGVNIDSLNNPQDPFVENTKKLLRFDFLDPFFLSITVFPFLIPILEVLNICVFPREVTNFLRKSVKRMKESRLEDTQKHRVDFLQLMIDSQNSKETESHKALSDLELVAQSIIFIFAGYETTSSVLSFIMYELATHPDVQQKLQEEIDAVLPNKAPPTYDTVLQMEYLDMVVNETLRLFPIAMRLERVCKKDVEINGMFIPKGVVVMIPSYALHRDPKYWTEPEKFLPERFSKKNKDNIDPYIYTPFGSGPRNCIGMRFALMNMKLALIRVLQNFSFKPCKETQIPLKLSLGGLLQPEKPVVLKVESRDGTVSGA
Sequence of Cytochrome P450 2C9 (P11712 whole entry): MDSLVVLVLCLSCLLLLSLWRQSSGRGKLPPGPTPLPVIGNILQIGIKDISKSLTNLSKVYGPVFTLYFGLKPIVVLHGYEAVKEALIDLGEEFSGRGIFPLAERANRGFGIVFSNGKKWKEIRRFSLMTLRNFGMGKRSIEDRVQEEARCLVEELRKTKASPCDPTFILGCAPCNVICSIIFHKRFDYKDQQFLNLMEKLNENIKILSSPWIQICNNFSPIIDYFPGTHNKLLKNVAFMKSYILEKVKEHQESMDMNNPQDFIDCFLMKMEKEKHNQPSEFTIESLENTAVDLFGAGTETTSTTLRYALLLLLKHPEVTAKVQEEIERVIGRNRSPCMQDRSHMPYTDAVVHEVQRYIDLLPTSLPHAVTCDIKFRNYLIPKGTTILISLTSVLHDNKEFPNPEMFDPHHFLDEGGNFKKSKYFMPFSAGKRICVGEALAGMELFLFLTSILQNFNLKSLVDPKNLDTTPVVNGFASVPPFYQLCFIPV

Q: Which “inhibition (INH)” value [1] does the source give for `NC[C@H]1CN(CCc2ccc3c(c2)OCO3)C(=O)C[C@@H]1c1cc(F)ccc1F` here?
A: Not Active

Q: And the Tmax [2]?
A: 16.8 min

Q: What about the “inhibition (INH)” value [3] of the same compound?
A: Not Active

Q: And the AUC [4]?
A: 1270 ng·h/mL

Q: What about the AUC(0-inf) [5] of the same compound?
A: 1010 ng·h/mL

Q: And the Cmax [6]?
A: 420 ng/mL

Q: What about the “inhibition (INH)” value [7] of the same compound?
A: Not Active

Q: What about the “inhibition (INH)” value [8] of the same compound?
A: Not Active

Q: And the “inhibition (INH)” value [9]?
A: Not Active

Q: And the Activity [10]?
A: 38.9%

Q: And the “inhibition (INH)” value [11]?
A: Not Active

Q: What about the Activity [12] of the same compound?
A: 38.29%

Q: What about the k el [13] of the same compound?
A: 3.33e-05 s⁻¹

Q: And the half-life [14]?
A: 539 min

Q: And the Activity [15]?
A: 20.62%

Q: What about the bioavailability [16] of the same compound?
A: 79.5%

Q: For `N[C@@H](CC(=O)N1CCn2c(nnc2C(F)(F)F)C1)Cc1cc(F)c(F)cc1F` [SITAGLIPTIN], which Tmax [2] is on record?
A: 13.2 min

Q: And the AUC [4]?
A: 740 ng·h/mL

Q: What about the AUC(0-inf) [5] of the same compound?
A: 560 ng·h/mL

Q: What about the Cmax [6] of the same compound?
A: 310 ng/mL

Q: What about the Activity [17] of the same compound?
A: Active

Q: And the Activity [10]?
A: 17.9%

Q: And the Activity [12]?
A: 20.8%

Q: What about the k el [13] of the same compound?
A: 0.000233 s⁻¹

Q: What about the half-life [14] of the same compound?
A: 93.6 min

Q: What about the Activity [15] of the same compound?
A: 1.48%

Q: And the bioavailability [16]?
A: 75.7%
